Screening results: PubChem BioAssay, several laboratories
D1 allo mod: allosteric modulators of human D1 dopamine receptor. HEK293 D1, CRE-luciferase, dopamine EC30 potentiation; actives deviate in either direction. B-score at 10 µM. hit rate 5.9% among 58,000;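 active means luminescence count or its row- and column-corrected plate score outside the 99.7% band of the plate's sample wells, on either side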
RORa activator: RORA (human) activation; CHO-K1 Gal4-RORA LBD luciferase reporter, luminescence; percent increase over mock-subtracted basal signal; activation, % at 10 µM; hit rate 1.5% among 65,000; P35398;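 active means activation above the mean of all tested compounds plus 3 SD, cut at about 49% in these data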;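 further: 0% = DMSO-treated RORA cells and 100% = added signal equal to DMSO minus mock-transfected cells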
SF-1 act: SF-1 (human) activation; Q13285; CHO-K1 Gal4-SF-1 LBD luciferase reporter; % increase over DMSO SF-1-specific signal; activation, % at 10 µM; hit rate 1.9% among 65,000;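 active means activation above the mean activation of all tested compounds plus 3 SD, cut at about 50% in these data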
Target sequence (Q13285 whole entry, looked up, the tested form may be a part): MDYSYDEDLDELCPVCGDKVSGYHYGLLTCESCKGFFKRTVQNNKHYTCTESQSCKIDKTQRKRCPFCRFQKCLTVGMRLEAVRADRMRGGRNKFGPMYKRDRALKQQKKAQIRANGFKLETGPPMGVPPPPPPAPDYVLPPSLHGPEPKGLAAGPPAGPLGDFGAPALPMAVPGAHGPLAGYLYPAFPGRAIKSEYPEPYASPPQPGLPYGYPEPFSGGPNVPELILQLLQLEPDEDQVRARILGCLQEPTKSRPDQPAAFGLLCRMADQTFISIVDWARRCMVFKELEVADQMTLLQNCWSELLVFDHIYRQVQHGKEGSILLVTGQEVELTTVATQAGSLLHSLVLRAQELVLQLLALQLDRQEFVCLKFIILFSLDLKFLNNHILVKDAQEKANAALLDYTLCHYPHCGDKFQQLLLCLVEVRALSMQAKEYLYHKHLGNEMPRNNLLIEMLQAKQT
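Test system: CHO-K1 cells co-transfected with Gal4 DBD–human SF-1 LBD, 5xGal4 luciferase reporter. Quantity: 4,000 cells per well. Compound: 10 µM only. Incubation: compound added 1 h post-seeding, 20 h exposure at 37 °C, 5% CO2. Detection: SteadyLite luciferase luminescence. Replication: one test per compound.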
Htt clearance: mutant huntingtin protein clearance | inhibition, % at 1.5 µM | HeLa Exon1htt(103Q)mCFP, aggregate imaging; zero = plate's median compound well | hit rate 0.42% among 47,000;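 active means inhibition of aggregate fluorescence above about 70%, also judged a hit by eye on the cell image, limit read from the data, passing the limit was not always enough; inconclusive means no rule stated for this call; inactive means not judged a hit on image review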;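 further: cells exposed to compound for three days before fixation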
M1 antag: antagonists of rat M1 muscarinic receptor; P08482; CHO-M1 cells, Fluo-4 calcium, ACh EC80 antagonist mode; active compounds read low; B-score at 10 µM; hit rate 3.4% among 64,000;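 active means calcium fluorescence response, raw or row-and-column corrected B-score, differing from the plate sample mean either way at a set confidence level, mostly lower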
M1 ag: activates the M1 muscarinic receptor. hit rate 3% among 64,000. B-score at 10 µM. AID 626. CHO-M1 cells, Fluo-4 calcium fluorescence, agonist mode; active compounds read high;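 active means fluorescence rise, raw or as B-score row- and column-corrected plate score, outside the 99.7% band of its plate's samples, either direction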
Starred values were filed as active, the others as inactive; ? = inconclusive; / = no result shown. Hits are enriched below; roughly 11% of the tested compounds scored in any of these assays.

SMILES	D1 allo mod	RORa activator	SF-1 act	Htt clearance	M1 antag	M1 ag
O=C(Nc1nc(-c2ccc3c(c2)OCO3)cs1)C1CC1	-0.653	72.3*	51.1*	/	-1.01	-0.682
Cc1ccc(C2C=C(c3ccccc3OC(F)F)Nc3ncnn32)cc1 (configuration not stated)	/	-6.3	-4.0	/	-1.58	-0.272
COc1ccc(-c2nnc(SCC(=O)N3CCOCC3)o2)cc1	-0.418	73.0*	37.8	/	0.346	0.0905
CCOc1ccccc1N1CCN(Cc2cccc(OC)c2O)CC1	-3.68*	-3.0	6.9	-26.6	-0.281	-0.0878
Cc1cc(N2CCOCC2)nc2ccc(NC(=O)CCC(=O)N3CCC(C)CC3)cc12	-0.43	17.1	0.6	-81.0	-0.232	0.896
Cc1cc(NC(=O)CS(=O)(=O)c2cn(Cc3ccccc3Cl)c3ccccc23)no1	0.268	2.1	11.2	/	3.66*	0.0806
Cc1ccc(NS(=O)(=O)c2cccc(C(=O)n3ncc(C#N)c3N)c2)c(C)c1	-0.654	6.4	-0.4	/	0.838	0.0894
Cc1cc(NC(=O)CSc2nc(CCC3CCCC3)nc3ccccc23)no1	-1.68	0.6	-19.3	84.3*	-0.636	-0.13
C/C(=C\C(=O)c1ccc(C)o1)Nc1ccc(C(=O)O)cc1C	0.181	4.0	2.9	/	3.04*	0.0653
Cc1n[nH]c(=O)nc1NCC1CCCO1 (configuration not stated)	0.633	-12.5	5.2	75.6*	0.622	0.278
O=c1c2ccccc2nc2n1CCCS2	-1.49	-9.1	5.2	3.5	0.609	0.071
O=C(CC1Nc2ccccc2NC1=O)c1ccccc1 (configuration not stated)	-1.45	56.1*	30.9	-63.6	-0.761	3.91*
Nc1ncnc2c1ncn2[C@@H]1O[C@H](CO)[C@@H](O)[C@H]1O	1.93	1.0	0.1	/	-0.345	12.8*
CCC(=O)Nc1cccc(-c2nc3ccccc3o2)c1	/	8.0	41.7	-4.4	0.467	-0.866
C=C(C)COc1ccc(-c2nc(N)ncc2-c2ccc(OC)cc2)c(O)c1	3.35*	23.8	11.3	-20.9	0.79	0.271
CCOc1ccc2nc(NC(=O)c3ccoc3C)sc2c1	-5.56*	-25.7	-28.8	/	-0.0538	0.365
CC(Oc1ccc(Cl)cc1Cl)C(=O)NCCCN1CCOCC1 (configuration not stated)	1.39	3.6	13.0	/	0.98	-0.00067
COc1ccc2nc(/N=C\N(C)C)sc2c1	0.744	42.0	10.6	14.2	0.471	-0.402
O=c1c2c3c(sc2nc2sc(C4CC4)nn12)CCCC3	-0.597	54.3*	37.3	/	0.0734	0.636
O=C(N/N=C1\CCCc2ccccc21)C(O)c1ccccc1 (configuration not stated)	/	/	/	8.0	/	/
COc1ccccc1S(=O)(=O)Cc1ccc(C(=O)NC(C)c2ccc3c(c2)OCCO3)o1 (configuration not stated)	-1.05	-1.3	-0.8	/	-0.0648	2.03
Cc1cccc(OCc2nc(-c3nonc3N)no2)c1C	-5.15	81.3*	32.6	/	/	/
Cc1nc2ccccn2c1/C(O)=C1\C(=O)C(=O)N(CCCN(C)C)C1c1ccc(Cl)cc1 (configuration not stated)	0.051	-11.7	5.7	/	1.27	-0.939
Cc1ccc(N2CCN(c3cc(C)nc4nc(C)nn34)CC2)c(C)c1	/	-3.6	-30.6	/	0.0173	0.441
O=C(Nc1nc(-c2ccccc2)ns1)c1cccs1	-0.95	34.1	75.5*	-1.1	-0.0941	-1.44
SMILES	D1 allo mod	RORa activator	SF-1 act	Htt clearance	M1 antag	M1 ag
O=C(CN1CCN(Cc2ccc3c(c2)OCO3)CC1)N1CCc2[nH]c3ccccc3c2C1	-0.748	-16.7	-0.3	40.8	-1.71	-0.781
O=C(CSc1ncn[nH]1)Nc1nc(-c2ccccc2)ns1	0.0141	37.8	54.6*	21.3	-0.808	-0.729
Cc1ccc(S(=O)(=O)NCCN(CCNS(=O)(=O)c2ccc(C)cc2)S(C)(=O)=O)cc1	-5.28*	8.9	8.5	-24.8	-0.275	1.03
Cc1ccc(S(=O)(=O)NCCCCCC(=O)N(C)C)cc1	-4.28*	-17.6	0.2	25.9	-0.818	-0.217
Cc1c(NS(=O)(=O)c2ccc3c(c2)n(C)c(=O)n3C)c(=O)n(-c2ccccc2)n1C	0.794	1.3	3.5	10.6	-0.27	-0.824
Cc1ccc(-c2c3c(=O)n(C)c(=O)n(C)c3c3c(C)cc(C)nn23)cc1	/	-2.7	-5.0	/	-12.9*	9.52*
CC(OC(=O)c1cc2sccc2n1C)C(=O)NCc1ccc2c(c1)OCO2 (configuration not stated)	-0.223	-40.0	0.3	/	-0.344	0.283
CC(=O)Nc1nc2ccc(-c3nc4ccccc4o3)cc2s1	-0.636	69.1*	37.8	22.2	-1	-0.267
CC(C)C1Nc2ccc(S(N)(=O)=O)cc2C2C=CCC21 (configuration not stated)	0.0713	-1.5	1.1	-18.2	-0.0391	2.13*
O=C(CSc1nc2ccccc2o1)Nc1nc2c(s1)CCCC2	-2.42*	0.6	12.0	/	0.404	-0.437
CCOc1ccc2nc(NC(=O)C(CC)Sc3nc(C)cc(=O)[nH]3)sc2c1 (configuration not stated)	0.128	51.8*	22.8	/	0.153	-0.167
N#C/C(=C1/CCCCCN1)c1nc2ccccc2[nH]1	2.35	44.2	18.8	27.4	-0.136	0.0118
C=CCn1c(SC2CCOC2=O)nc2scc(C3CC3)c2c1=O (configuration not stated)	-0.22	-11.5	-3.6	28.1	-0.813	0.301
Cc1cc(-c2ccccc2)nc(N2CCC(C(=O)NC(C)C)CC2)n1	1.45	66.6*	96.8*	24.9	0.385	0.0925
Cc1ccc2c(c1)C1C=CCC1C(C(=O)O)N2 (configuration not stated)	0.14	-0.4	2.7	/	-0.012	-0.555
CCOC(=O)C1=NN(c2ccc(Cl)cc2)C(c2ccccc2)CC1=O (configuration not stated)	/	/	/	-9.4	/	/
Cn1c(=O)c(C(=O)NC2CCCCCCC2)c(O)c2ccccc21	1.41	24.0	-5.2	/	-0.0627	-0.0431
CCCS(=O)(=O)N1CCN(Cc2ccc(OCc3ccccc3)c(OC)c2)CC1	0.425	12.7	-3.0	/	-0.866	1.34
COCCCn1c(-c2ccsc2)nc2c1c(=O)[nH]c(=O)n2Cc1ccccc1	1.46	-8.3	8.8	66.1	0.36	-0.0261
Cc1cc(C)c(C)c(OCc2nc(-c3cccnc3)no2)c1	0.839	5.2	-4.8	13.7	-0.609	-0.048
O=c1c2ccccc2nc2ccc(NCc3ccco3)nn12	0.496	53.2*	8.9	/	-0.0221	-0.0189
COc1ccc(S(=O)(=O)NCCSC(C)(C)C)c(Cl)c1Cl	/	/	/	-103.2	/	/
CCCC(=O)Nc1cnc(NC(=O)c2cccc(F)c2)cc1C	-3.14*	0.3	-2.5	/	0.0146	0.609
COc1ccccc1N1CCN(CCOc2c(OC)cccc2OC)CC1	/	-25.7	-19.8	/	2.53*	1.35
O=C(Nc1nc(-c2ccccc2)cs1)c1cccs1	-0.214	56.6*	18.3	7.2	-0.875	0.675
CC(C)CCSc1nc(N2CCOCC2)c2c(c1C#N)CC(C)(C)OC2	0.942	13.1	1.1	-19.1	1.21	-0.922
Cc1cc(C(=O)N2CCN(Cc3ccccc3)CC2)on1	/	/	/	17.8	/	/
O=C(CCS(=O)(=O)c1cccc2nsnc12)N1CCN(C(=O)c2ccco2)CC1	-0.0349	-8.8	8.1	/	-2	0.829
Cc1cc(NCCCN2CCOCC2)n2ncc(-c3ccc(Cl)cc3)c2n1	-1.37	61.7*	70.1*	67.0	0.225	-0.678
CC(C)c1ccc(S(=O)(=O)N2CCN(C(=O)c3cccc(F)c3)CC2)cc1	-0.0709	-2.1	10.8	49.7	0.317	-1.27
